We go through six compounds from paper PMC11564564 (Scientific Reports, 2024).

Converted amounts (≈) assume the structure as drawn.

One data set has as its system ESBL-producing E. coli. Description: MIC by serial dilution, ESBL E. coli. In kind it is cell-based. Conditions: Escherichia coli, read-out: Minimum inhibitory concentration (MIC), E. coli. The procedure, abridged:
(§1)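 MIC was set by serial dilution of test compound, with three replicates per concentration. Strains were clinical E. coli, K. pneumoniae and P. aeruginosa isolates, identified biochemically and confirmed as ESBL producers by double disc synergy test (ceftazidime and cefotaxime discs 20 mm from amoxicillin/clavulanate on Mueller Hinton agar, 37 °C, 18–20 h).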

The subject of data set [1] is ESBL-producing K. pneumoniae. Description: MIC by serial dilution, ESBL K. pneumoniae. Conditions: Klebsiella pneumoniae, read-out: Minimum inhibitory concentration (MIC), K. pneumoniae. Type of data set: cell-based. The procedure, abridged: (§2)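 Bacterial isolates were confirmed ESBL-positive by double disc synergy test. For that test, a 0.5 McFarland suspension was swabbed onto Mueller Hinton agar, and ceftazidime and cefotaxime (30 μg) discs were placed 20 mm from an amoxicillin/clavulanate (30 μg) disc. Plates were incubated at 37 °C for 18-20 h, and an enhanced zone indicated ESBL. Test compounds were dissolved in appropriate solvents, and MIC was determined by serial dilution, three replicates per concentration.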

Data set [2] relates to ESBL-producing P. aeruginosa. Description: MIC by serial dilution, ESBL P. aeruginosa. In kind it is cell-based. The following applies: Pseudomonas aeruginosa, read-out: Minimum inhibitory concentration (MIC), P. aeruginosa. The procedure, abridged: as §2
A further data set concerns human red blood cells. Description: Hemolytic. In kind it is cell-based. The following applies: Erythrocyte, 1 h, read-out: IC50, Human RBC's. The procedure, abridged: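 Blood from a healthy donor was collected in EDTA. RBCs were pelleted at 14,000 rpm for 5 min, and 200 µL of pellet was resuspended in 9.8 mL PBS, pH 7.2. 100 µL suspension plus 100 µL test solution (200–1 µg/mL) were incubated 1 h at 35 °C, then spun at 10,000 rpm for 10 min. Supernatant haemoglobin was read at 540 nm. Triton X-100 and PBS defined 100% and 0% hemolysis.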

The next data set in a line: Brine shrimp lethality. Conditions: Artemia salina (brine shrimp), in vivo. The procedure, abridged: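 Artemia salina eggs were hatched for 24 h in aerated, lit salt water (27 g table salt per 3 L). Ten nauplii went into each tube with test compound at 1–200 µg/mL in 300 µL total. After 24 h, survivors were counted under a magnifier and percent mortality calculated. IC50 came from Finney analysis.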

The nature of another data set: Solubility in DMSO. Type of data set: physicochemical.
Data set [3] deals with ESBL-producing strains (E. coli, K. pneumoniae, and P. aeruginosa). Description: MIC, summary across ESBL-producing strains. In kind it is cell-based. Put shortly: as §1
Another data set has as its system tuberculosis. The following applies: cited from earlier work.

For the compound `COc1cc(C=Nc2ccc([N+](=O)[O-])cc2)ccc1O` [SB-1, 2-Methoxy-4-((4-nitrophenylimino)methyl)phenol], the MIC (with ESBL-producing E. coli; in data set [1]; in data set [2]; in data set [3]) was 125 µg/mL (≈ 459 µM) each time. In the data set with human red blood cells, the IC50 is greater than 200 µg/mL. This compound also had an IC50 at 24 h in “Brine shrimp lethality” of 50.5 µg/mL (≈ 185 µM). In “Solubility in DMSO”, the “Solubility in DMSO” value is “Soluble in DMSO”.

With `COc1cc(C=Nc2ccccc2Br)ccc1O` [SB-2, 4-((2-Bromophenylimino)methyl)-2-methoxyphenol], the MIC (in the data set on ESBL-producing E. coli; in data set [1]; in data set [2]; in data set [3]) was 250 µg/mL (≈ 817 µM) in each case. Also, the “Solubility in DMSO” value in the data set “Solubility in DMSO” is “Soluble in DMSO”.

With `COc1cc(C=Nc2ccc(C)cc2Cl)ccc1O` [SB-3, 4-((2-Chloro-4-methylphenylimino)methyl)-2-methoxyphenol], the MIC (with ESBL-producing E. coli; in data set [1]; in data set [2]; in data set [3]) was 125 µg/mL (≈ 453 µM) each time. Moreover, the IC50 in the data set with human red blood cells is greater than 200 µg/mL. Besides, in “Solubility in DMSO”, the “Solubility in DMSO” value is recorded as “Soluble in DMSO”.

`COc1cc(C=Nc2cccc(O)c2)ccc1O` [SB-4, 4-((3-Hydroxyphenylimino)methyl)-2-methoxyphenol]: the MIC (with ESBL-producing E. coli; in data set [1]; in data set [2]; in data set [3]) was 125 µg/mL (≈ 514 µM) each time. Besides, in the data set “Solubility in DMSO”, the “Solubility in DMSO” value is listed as “Soluble in DMSO”.

`COc1cc(C=Nc2ccc(Cl)cc2Cl)ccc1O` [SB-5, 4-((2,4-Dichlorophenylimino)methyl)-2-methoxyphenol]: the MIC (with ESBL-producing E. coli; in data set [1]; in data set [2]; in data set [3]) was 125 µg/mL (≈ 422 µM) each time. Further, in the data set on human red blood cells, the IC50 was greater than 200 µg/mL. In addition, the IC50 at 24 h in “Brine shrimp lethality” came to 45.7 µg/mL (≈ 154 µM). Further, the “Solubility in DMSO” value in “Solubility in DMSO” was “Soluble in DMSO”.

In the case of `[H]/N=C(/N)N[C@H]1[C@H](O)[C@@H](O)[C@H](O[C@@H]2O[C@@H](C)[C@](O)(C=O)[C@H]2O[C@@H]2O[C@@H](CO)[C@H](O)[C@@H](O)[C@@H]2NC)[C@@H](N/C(N)=N\[H])[C@@H]1O` [streptomycin], the “MIC, antituberculosis activity” value with tuberculosis is 10.7 µM (≈ 6.22 µg/mL).

What is called IC50 is the concentration at which inhibition is half-maximal.
